Screening results: PubChem, The Scripps Research Institute Molecular Screening Center
TAAR1 agonist: human TAAR1 agonism; CHO RD-HGA16 TAAR1, Fluo-8 calcium fluorescence; vehicle wells 0%, saturating PEA agonist 100%; hit rate 0.99% among 360,000; AID 624467; activation, % at 3 µM;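 active means activation above the mean activation of all test compounds in the run plus 3 SD, cut at about 38% in these data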
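Assay system – CHO-derived RD-HGA16 cells with stable Gα16 and human TAAR1 · Compound dosing – one-point dosing at 3 µM (nominal) · Incubation – 17-24 h seeding, 75 min 37 °C dye, 30 min RT · Measured by – kinetic Fluo-8 calcium fluorescence · Control set – DMSO vehicle as 0%, PEA at EC100 as 100% · Repeats – single well for each compound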
CHO parental Ca: counter-screen: ATP calcium response change in parental CHO cells | parental CHO-K1, ATP-induced calcium, Fluo-8 fluorescence | AID 463079 | hit rate 0.63% among 330,000 | inhibition, % at 5.6 µM;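 active means inhibition above that plate's mean sample inhibition plus 3 SD, cut at about 26% in these data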
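Assay system – parental CHO cells · Reagent – ATP stimulus · Detection – intracellular calcium via Fluo-8 no-wash fluorescent dye · Evaluation – percent inhibition of ATP-evoked calcium rise, normalized to controls · Controls – ATP wells versus no-ATP DMSO wells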
OX1R antag-1: antagonists of human orexin 1 receptor (OX1R) | inhibition, % at 6.6 µM | O43613 | OX1R-expressing cells, FRET antagonist read-out | hit rate 1.8% among 330,000; in the data active means inhibition mostly above about 38%, no sharp cut-off; inactive means mostly below about 40%
Target sequence (O43613 whole entry, looked up): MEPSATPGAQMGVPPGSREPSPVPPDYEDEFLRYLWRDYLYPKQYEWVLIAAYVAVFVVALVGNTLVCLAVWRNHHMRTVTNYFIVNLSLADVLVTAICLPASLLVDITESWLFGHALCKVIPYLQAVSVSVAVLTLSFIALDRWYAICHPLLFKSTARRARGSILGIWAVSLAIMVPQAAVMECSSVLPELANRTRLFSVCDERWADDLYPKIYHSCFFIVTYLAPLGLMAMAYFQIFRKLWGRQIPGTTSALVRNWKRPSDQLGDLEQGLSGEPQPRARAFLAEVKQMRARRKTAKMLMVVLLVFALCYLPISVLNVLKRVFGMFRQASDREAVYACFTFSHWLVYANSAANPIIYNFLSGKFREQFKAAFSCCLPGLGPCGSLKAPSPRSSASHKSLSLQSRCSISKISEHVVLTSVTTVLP
OX1R antag-2: human HCRTR1 antagonism | CHO/OX1R cells, Fluo-8 calcium fluorescence, orexin A | O43613 | inhibition, % at 5 µM | hit rate 0.43% among 330,000;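 active means inhibition above its plate's threshold, mean inhibition of all tested compounds on the plate plus 3 SD, cut at about 37% in these data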
TAAR1 antag: antagonists of human TAAR1 | Q96RJ0 | CHO RD-HGA16 TAAR1, Fluo-8 calcium fluorescence, antagonist | inhibition, % at 3 µM | hit rate 1.5% among 360,000 | AID 624466;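 active means inhibition above a per-plate cutoff, the mean inhibition of test compounds on that plate plus 3 SD, cut at about 49% in these data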
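System: CHO RD-HGA16 cells bearing hTAAR1. Reagent: EC80 β-phenethylamine stimulus. Schedule: seeding 17-24 h prior, 75-min 37 °C, 30-min RT dye loading. Signal: Fluo-8 intracellular calcium dye fluorescence, real-time kinetic reads. Read-out: % inhibition from peak post-agonist over basal fluorescence ratio. Benchmarks: vehicle wells and EC80 agonist wells. Replicates: n of 1.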
GalR3 antagonist: blocks the human galanin receptor 3; hit rate 0.44% among 360,000; inhibition, % at 3 µM; HEK293 GalR3-CNG cAMP membrane potential fluorescence; galR3 body fused to GalR1 C-terminus;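 active means inhibition above the screen-wide average plus 3 SD, cut at about 13% in these data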;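 further: forskolin and galanin both at EC90 stimulate the cells; cAMP rise reported by CNG channel membrane potential dye signal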
Target sequence (O60755 1-299 limits assumed): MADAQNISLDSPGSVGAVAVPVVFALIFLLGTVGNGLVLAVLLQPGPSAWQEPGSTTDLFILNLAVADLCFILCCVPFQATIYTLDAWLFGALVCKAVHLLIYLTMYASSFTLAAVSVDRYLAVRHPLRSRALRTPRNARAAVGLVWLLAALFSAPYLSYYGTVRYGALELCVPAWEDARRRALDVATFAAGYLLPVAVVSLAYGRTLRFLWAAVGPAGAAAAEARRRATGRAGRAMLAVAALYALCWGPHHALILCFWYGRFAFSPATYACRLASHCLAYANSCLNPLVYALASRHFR
A number is an active result. In the library only some 4.3% were active in any assay of this set; here they are far more common.

Results for COc1ccc(OC)c(S(=O)(=O)NC(=O)C2(C)CCN2C(=O)Cc2ccccc2)c1 (stereo not drawn) ?
TAAR1 agonist: inactive; TAAR1 antag: inactive; GalR3 antagonist: inactive

Results for CSc1ccccc1OCc1cc(C(=O)N2CCc3c(Cl)cccc3C2)no1 ?
TAAR1 agonist: inactive; CHO parental Ca: 58.2; OX1R antag-1: inactive; OX1R antag-2: 62.3; TAAR1 antag: inactive; GalR3 antagonist: inactive

What do the screens show for `COc1ccc(CC(N)c2csc(Nc3ccc(S(C)(=O)=O)cc3)n2)cc1` (stereo not drawn)?
TAAR1 agonist: inactive; TAAR1 antag: inactive; GalR3 antagonist: inactive

What do the screens show for `CNC(=O)c1ccc(NC(=O)c2ccc3c(=O)n4c(nc3c2)CCC4)cc1`?
TAAR1 agonist: inactive; CHO parental Ca: inactive; OX1R antag-1: inactive; OX1R antag-2: inactive; TAAR1 antag: 53; GalR3 antagonist: inactive

Results for C/C(=N\NC(=O)c1nnn(-c2nonc2N)c1CSc1ccccc1)c1cccnc1 ?
TAAR1 agonist: inactive; CHO parental Ca: inactive; OX1R antag-1: inactive; OX1R antag-2: inactive; TAAR1 antag: inactive; GalR3 antagonist: inactive

What do the screens show for `COc1ccccc1-c1nc(C(=O)NCC2CCCO2)cc2c1[nH]c1ccccc12` (stereo not drawn)?
CHO parental Ca: inactive; OX1R antag-1: inactive; OX1R antag-2: inactive

How did CCN(Cc1ccccc1)C(=O)COC(=O)c1c(C)nsc1NC do in these assays?
TAAR1 agonist: inactive; CHO parental Ca: inactive; OX1R antag-1: 50; OX1R antag-2: inactive; TAAR1 antag: inactive; GalR3 antagonist: inactive

What do the screens show for `CCOC(=O)C(CC1=CS(=O)(=O)c2ccc(Cl)cc21)(NC(C)=O)C(=O)OCC`?
TAAR1 agonist: inactive; TAAR1 antag: inactive; GalR3 antagonist: inactive

What do the screens show for `O=C1c2ccccc2C(=O)C1c1ccc2ccccc2n1`?
TAAR1 agonist: inactive; CHO parental Ca: inactive; OX1R antag-1: 51; OX1R antag-2: inactive; TAAR1 antag: inactive; GalR3 antagonist: inactive

Results for O=c1nc(-c2ccccc2)c(-c2ccccc2)n[nH]1 ?
TAAR1 agonist: inactive; TAAR1 antag: inactive; GalR3 antagonist: inactive

Results for O=C(N/N=C/c1ccc(Cl)cc1Cl)c1ccc2nc[nH]c2c1 ?
TAAR1 agonist: inactive; CHO parental Ca: inactive; OX1R antag-1: 35; OX1R antag-2: inactive; TAAR1 antag: inactive; GalR3 antagonist: inactive

How did COc1ccc(OC)c(CCNC(=O)Cc2ccc(NC(=O)C3=C(C)OCCS3)cc2)c1 do in these assays?
TAAR1 agonist: inactive; TAAR1 antag: inactive; GalR3 antagonist: inactive

Results for FC(F)Sc1ccc(NC(=S)NC2CCCC2)cc1 ?
TAAR1 agonist: inactive; CHO parental Ca: 59.9; OX1R antag-1: inactive; OX1R antag-2: inactive; TAAR1 antag: inactive; GalR3 antagonist: inactive

How did COc1cc(OC)cc(C(=O)NCC(=O)OCC(=O)Nc2ccc(C)c(S(=O)(=O)N3CCOCC3)c2)c1 do in these assays?
TAAR1 agonist: inactive; TAAR1 antag: inactive; GalR3 antagonist: inactive

What do the screens show for `CCOc1ccc(-c2nnc(-c3cccs3)o2)cc1OCC`?
TAAR1 agonist: inactive; CHO parental Ca: inactive; OX1R antag-1: inactive; OX1R antag-2: inactive; TAAR1 antag: inactive; GalR3 antagonist: inactive

Results for O=C(Nc1ccccc1)N(O)c1ccc(Cl)cc1 ?
TAAR1 agonist: 38.5; CHO parental Ca: inactive; OX1R antag-1: inactive; OX1R antag-2: inactive; TAAR1 antag: inactive; GalR3 antagonist: inactive

Results for Cc1ccc(CN2C(=O)[C@@H]3Cc4c([nH]c5ccccc45)C(C)(C)N3C2=O)cc1 ?
TAAR1 agonist: inactive; CHO parental Ca: inactive; OX1R antag-1: inactive; OX1R antag-2: inactive; TAAR1 antag: inactive; GalR3 antagonist: inactive

What do the screens show for `O=C(Nc1cccc(S(=O)(=O)N2CCCC2)c1)[C@@H]1O[C@H](CO)[C@@H](O)[C@H]1O`?
TAAR1 agonist: inactive; TAAR1 antag: inactive; GalR3 antagonist: inactive

How did O=C(CNC(=O)c1cccc(F)c1)N/N=C/c1cccs1 do in these assays?
TAAR1 agonist: inactive; CHO parental Ca: inactive; OX1R antag-1: inactive; OX1R antag-2: inactive; TAAR1 antag: inactive; GalR3 antagonist: inactive

Results for CCC(=O)N1CCC(C)(C(=O)Nc2ccc3c(c2)OCO3)C1 (stereo not drawn) ?
TAAR1 agonist: inactive; TAAR1 antag: inactive; GalR3 antagonist: inactive

How did CN(C)c1ccc(/C=N/N(CCO)C2=NS(=O)(=O)c3ccccc32)cc1 do in these assays?
TAAR1 agonist: inactive; CHO parental Ca: 53; OX1R antag-1: inactive; OX1R antag-2: 48; TAAR1 antag: inactive; GalR3 antagonist: inactive

Results for Cc1ccc(NC(=O)CCCN2C(=O)NC(C)(C)C2=O)cc1 ?
TAAR1 agonist: inactive; CHO parental Ca: inactive; OX1R antag-1: inactive; OX1R antag-2: inactive; TAAR1 antag: inactive; GalR3 antagonist: inactive

Results for CC(=O)N1CCN(c2ccc(Oc3ccc([N+](=O)[O-])c(C(F)(F)F)c3)cc2)CC1 ?
CHO parental Ca: 44; OX1R antag-1: inactive; OX1R antag-2: inactive

What do the screens show for `O=C(N/N=C/c1cccnc1)c1cccc(NC(=O)c2cccc(Br)c2)c1`?
TAAR1 agonist: inactive; CHO parental Ca: inactive; OX1R antag-1: inactive; OX1R antag-2: inactive; TAAR1 antag: 51; GalR3 antagonist: inactive

Results for COc1ccc(-c2csc(NC(=O)C3CCN(c4ncnc5sc(C)c(C)c45)CC3)n2)cc1OC ?
TAAR1 agonist: inactive; CHO parental Ca: 74.7; OX1R antag-1: 76.1; OX1R antag-2: 45.3; TAAR1 antag: 50.2; GalR3 antagonist: inactive

How did O=C(CCOc1ccccc1)Nc1cccc(S(=O)(=O)Nc2ccccc2Cl)c1 do in these assays?
TAAR1 agonist: inactive; CHO parental Ca: 37; OX1R antag-1: inactive; OX1R antag-2: 57; TAAR1 antag: inactive; GalR3 antagonist: inactive

How did O=C(Nc1ccc2c(c1)N(S(=O)(=O)c1cccs1)CCC2)c1c(F)cccc1Cl do in these assays?
TAAR1 agonist: inactive; CHO parental Ca: inactive; OX1R antag-1: 54.8; OX1R antag-2: inactive; TAAR1 antag: inactive; GalR3 antagonist: inactive

Results for CC(=O)OCCn1c(=O)c2cc3c(=O)n(CCOC(C)=O)c(=O)c3cc2c1=O ?
TAAR1 agonist: inactive; CHO parental Ca: inactive; OX1R antag-1: 67.9; OX1R antag-2: inactive; TAAR1 antag: inactive; GalR3 antagonist: inactive

What do the screens show for `CC(C)C[C@H]1CN(CCCC[C@@H]2CNC(=O)C(=O)N2Cc2ccccc2)C(=O)C(=O)N1Cc1ccccc1`?
TAAR1 agonist: inactive; TAAR1 antag: inactive; GalR3 antagonist: inactive

Results for COc1ccc(NC(=O)COC(=O)C2CC(=O)N(CCc3ccc(OC)c(OC)c3)C2)cc1Cl (stereo not drawn) ?
TAAR1 agonist: inactive; CHO parental Ca: inactive; OX1R antag-1: inactive; OX1R antag-2: inactive; TAAR1 antag: inactive; GalR3 antagonist: inactive
